Source: ChEMBL document CHEMBL1157131, “Antibiotic indole sesquiterpene alkaloid from Greenwayodendron suaveolens with a new natural product framework” (2010)
Converted amounts (≈) assume the structure as drawn. The source made the active and inactive calls. The calls are words filed in the database; no cut-off is given here.

Columns and labels:
Staphylococcus aureus [1] = assay: Antimicrobial activity against methicillin sensitive Staphylococcus aureus ATCC 25923 after 24 hrs by broth microdilution method; assay type: functional
How it was run: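 Overnight culture diluted 1:100 in trypticase soy broth with 0.5% D-glucose and 3% NaCl, grown at 37 °C to OD600 0.4, then diluted 1:10. Compounds in DMSO diluted in medium, tested at a concentration series (3-6 wells per concentration); vancomycin positive control. Incubated 24 h at 37 °C; inhibition from OD600 change versus compound-free control wells.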

Staphylococcus aureus [2] = assay: Antimicrobial activity against cutaneous methicillin resistant Staphylococcus aureus isolate 105 expressing virulence gene system including PVL, ACME, bsaB and Agr genes after 24 hrs by broth microdilution method; assay type: functional; conditions: isolate 105, 24 h
How it was run: (§1)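 Clinical S. aureus isolates, first recovered from patient specimens on 5% sheep blood agar, tested by CLSI broth microdilution in cation-adjusted Mueller-Hinton broth. Initial inoculum 10^6 cfu/mL. After overnight incubation at 37 °C, MIC was read as the lowest concentration preventing visible growth. Overnight starter cultures were grown in TSB from frozen glycerol stocks.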

Staphylococcus aureus [3] = assay: Antimicrobial activity against cutaneous methicillin resistant Staphylococcus aureus isolate 106 expressing virulence gene system including PVL, ACME, bsaB and Agr genes after 24 hrs by broth microdilution method; assay type: functional; conditions: isolate 106, 24 h; how it was run: as §1
Staphylococcus aureus [4] = assay: Antimicrobial activity against cutaneous methicillin resistant Staphylococcus aureus isolate 107 expressing virulence gene system including PVL, ACME, bsaB and Agr genes after 24 hrs by broth microdilution method; assay type: functional; conditions: isolate 107, 24 h; how it was run: as §1
Staphylococcus aureus [5] = assay: Antimicrobial activity against cutaneous methicillin resistant Staphylococcus aureus isolate 108 expressing virulence gene system including PVL, bsaA and Agr genes after 24 hrs by broth microdilution method; assay type: functional; conditions: isolate 108, 24 h; how it was run: as §1
Staphylococcus aureus [6] = assay: Antimicrobial activity against cutaneous methicillin resistant Staphylococcus aureus isolate 111 expressing virulence gene system including PVL, ACME, bsaB and Agr genes after 24 hrs by broth microdilution method; assay type: functional; conditions: isolate 111, 24 h; how it was run: as §1
Staphylococcus aureus [7] = assay: Antimicrobial activity against cutaneous methicillin resistant Staphylococcus aureus isolate 148 expressing virulence gene system including PVL, ACME, bsaB and Agr genes after 24 hrs by broth microdilution method; assay type: functional; conditions: isolate 148, 24 h; how it was run: as §1
Staphylococcus aureus [8] = assay: Antimicrobial activity against cutaneous methicillin resistant Staphylococcus aureus isolate 158 expressing virulence gene system including PVL, ACME, bsaB and Agr genes after 24 hrs by broth microdilution method; assay type: functional; conditions: isolate 158, 24 h; how it was run: as §1
Staphylococcus aureus [9] = assay: Antimicrobial activity against cutaneous methicillin sensitive Staphylococcus aureus isolate 175 expressing virulence gene system including PVL, bsaB and Agr genes after 24 hrs by broth microdilution method; assay type: functional; conditions: isolate 175, 24 h; how it was run: as §1
Staphylococcus aureus [10] = assay: Antimicrobial activity against cutaneous methicillin resistant Staphylococcus aureus isolate 295 expressing virulence gene system bsaB and Agr genes after 24 hrs by broth microdilution method; assay type: functional; conditions: isolate 295, 24 h; how it was run: as §1
Staphylococcus aureus [11] = assay: Antimicrobial activity against invasive methicillin resistant Staphylococcus aureus isolate 186 expressing virulence gene system including PVL, bsaA and Agr genes after 24 hrs by broth microdilution method; assay type: functional; conditions: isolate 186, 24 h; how it was run: as §1
Staphylococcus aureus [12] = assay: Antimicrobial activity against invasive methicillin resistant Staphylococcus aureus isolate 194 expressing virulence gene system including PVL, ACME, bsaB and Agr genes after 24 hrs by broth microdilution method; assay type: functional; conditions: isolate 194, 24 h; how it was run: as §1
Staphylococcus aureus [13] = assay: Antimicrobial activity against clinical isolates of Staphylococcus aureus after 24 hrs by broth microdilution method
Staphylococcus aureus [14] = assay: Antimicrobial activity against cutaneous methicillin sensitive Staphylococcus aureus isolate 109 expressing virulence gene system including PVL, bsaB and Agr genes after 24 hrs by broth microdilution method; conditions: isolate 109, 24 h

MIC (Staphylococcus aureus [1])	Compound	MIC (Staphylococcus aureus [2]) [µg/mL]	MIC (Staphylococcus aureus [3]) [µg/mL]	MIC (Staphylococcus aureus [4]) [µg/mL]	MIC (Staphylococcus aureus [5]) [µg/mL]	MIC (Staphylococcus aureus [6]) [µg/mL]	MIC (Staphylococcus aureus [7]) [µg/mL]	MIC (Staphylococcus aureus [8]) [µg/mL]	MIC (Staphylococcus aureus [9]) [µg/mL]	MIC (Staphylococcus aureus [10]) [µg/mL]	MIC (Staphylococcus aureus [11]) [µg/mL]	MIC (Staphylococcus aureus [12]) [µg/mL]	MIC (Staphylococcus aureus [1]; ATCC 25923, 24 h) [µg/mL]	MIC90 (Staphylococcus aureus [13]) [µg/mL]	MIC (Staphylococcus aureus [14]) [µg/mL]
inactive	COC(=O)CC[C@@H]1C(=C(C)C)CC[C@@H](C)[C@@]1(C)Cc1c[nH]c2ccccc12														
	C[C@@H]1CC[C@@H]2C(=CC[C@H](O)C2(C)C)[C@]1(C)Cc1c[nH]c2ccccc12 [POLYALTHENOL]	1 (≈ 2.96 µM)	2 (≈ 5.93 µM)	1 (≈ 2.96 µM)	2 (≈ 5.93 µM)	2 (≈ 5.93 µM)	2 (≈ 5.93 µM)	4 (≈ 11.9 µM)	4 (≈ 11.9 µM)	4 (≈ 11.9 µM)	4 (≈ 11.9 µM)	2 (≈ 5.93 µM)	4 (≈ 11.9 µM)	4 (≈ 11.9 µM)	1 (≈ 2.96 µM)
	CC(C)=C1CC[C@@H](C)[C@@](C)(Cc2c[nH]c3ccccc23)[C@@H]1CCCO												19 (≈ 56 µM)		
	C[C@@H]1CCC2=C3[C@H](C[C@H](O)C2(C)C)c2[nH]c4ccccc4c2C[C@@]31C [PENTACYCLINDOLE]	8 (≈ 23.8 µM)	8 (≈ 23.8 µM)	8 (≈ 23.8 µM)	8 (≈ 23.8 µM)	8 (≈ 23.8 µM)	8 (≈ 23.8 µM)	8 (≈ 23.8 µM)	8 (≈ 23.8 µM)		8 (≈ 23.8 µM)		4 (≈ 11.9 µM)	8 (≈ 23.8 µM)	8 (≈ 23.8 µM)
